Series [1] relates to Liver microsome. Briefly: Prodrug conversion in rat liver microsomes assessed as depletion of compound at 10 uM after 180 mins incubation by HPLC-UV chromatography. Format: ADME. To be noted: 3 h. The procedure, abridged:
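HLM or RLM (0.5 mg/mL) were incubated in triplicate in 100 mM phosphate pH 7.4 with 10 mM MgCl2 and an NADPH-regenerating system (1 mM NADP+, glucose 6-phosphate, G6PDH). DB868 was 10 µM. Sampled up to 180 min. Prodrug and metabolites were measured by HPLC-UV at 359 nm and expressed relative to initial prodrug; DB829 LLOQ 50 nM.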
(Microsomes from liver hold many membrane-bound enzymes, among them those of drug oxidation.)

The target in series [2] is T1, Cytochrome P450 1A2 (Rattus norvegicus, UniProt P04799).
T1 sequence (P04799 whole entry): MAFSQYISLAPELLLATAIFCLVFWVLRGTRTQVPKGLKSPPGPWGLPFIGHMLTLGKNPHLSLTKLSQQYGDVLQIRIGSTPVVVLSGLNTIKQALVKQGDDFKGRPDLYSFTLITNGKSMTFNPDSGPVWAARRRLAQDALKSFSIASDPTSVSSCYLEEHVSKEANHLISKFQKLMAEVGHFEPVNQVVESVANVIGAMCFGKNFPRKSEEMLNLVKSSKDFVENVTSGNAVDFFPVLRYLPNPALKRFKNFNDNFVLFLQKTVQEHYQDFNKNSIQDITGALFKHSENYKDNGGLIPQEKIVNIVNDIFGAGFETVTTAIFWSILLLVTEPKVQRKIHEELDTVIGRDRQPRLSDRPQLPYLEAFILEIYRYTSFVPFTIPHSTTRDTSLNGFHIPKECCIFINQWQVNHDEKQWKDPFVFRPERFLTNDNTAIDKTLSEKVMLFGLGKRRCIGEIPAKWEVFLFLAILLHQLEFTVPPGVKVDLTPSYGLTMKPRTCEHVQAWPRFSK
Briefly: Prodrug conversion assessed as rat recombinant CYP1A2-mediated (3Z,3'Z)-6,6'-(furan-2,5-diyl)bis(N'-hydroxynicotinimidamide) formation at 5 uM after 180 mins incubation by HPLC-UV chromatogram. Format: ADME. To be noted: recombinant enzyme, 15 min, in the assay text read “15 mins” for “180 mins”. The procedure, abridged:
(§1)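 Insect-cell-expressed human or rat P450 (with NADPH-P450 reductase, some also with cytochrome b5) at 0.1 pmol/µL in 100 mM potassium phosphate pH 7.4 with 10 mM MgCl2. DB868 (for M1) or M1 (for M2) was added at 5 µM (0.5% DMSO) and started with 2 mM NADPH. Stopped after 15 min with ice-cold acetonitrile, then HPLC-UV. Duplicate incubations.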

Series [3] can be described thus: Drug metabolism in sandwich-cultured human hepatocytes assessed as (Z)-6-(5-(5-carbamimidoylpyridin-2-yl)furan-2-yl)-N' methoxynicotinimidamide at 10 uM after 4 hrs of incubation by HPLC-MS/MS analysis. The series is classed as ADME, cell-based, Hepatocyte. A digest of the protocol:
(§2)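 Sandwich-cultured hepatocytes were used on day 5 (human) or day 4 (rat) and rinsed with warm phenol-red-free DMEM. They were then exposed to 10 µM DB868 (0.1–0.2% DMSO) at 37°C. Medium and methanol/water cell lysates were collected at 0.5, 2, 4 and 24 h. Analytes were quantified by HPLC/MS/MS with deuterated internal standards; protein by Bradford. Replicates: 6 (human) or 4 (rat).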

Series [4] concerns Liver microsome. Description: Ratio of drug metabolism in […] to drug metabolism in rat hepatocytes at 10 uM after 4 hrs of incubation by HPLC-MS/MS analysis. The series is classed as ADME, cell-based, Hepatocyte.
Series [5] deals with Hepatocyte. Description: Biotransformation in sandwich-cultured human hepatocytes assessed as depletion of compound at 10 uM after 4 hrs of incubation by HPLC-MS/MS analysis. The series is classed as ADME, cell-based. The procedure, abridged: as §2
Series [6] in a line: Drug metabolism in sandwich-cultured rat hepatocytes assessed as (Z)-N'-hydroxy-6-(5-(5-((Z)-N'-methoxycarbamimidoyl)pyridin-2-yl)furan-2-yl)nicotinimidamide at 10 uM after 4 hrs of incubation by HPLC-MS/MS analysis. Format: ADME, cell-based, Hepatocyte. A digest of the protocol: as §2
In series [7] the target is T1, Cytochrome P450 1A2. Briefly: Prodrug conversion assessed as rat recombinant CYP1A2-mediated (Z)-N'-hydroxy-6-(5-(5-((Z)-N'-methoxycarbamimidoyl)pyridin-2-yl)furan-2-yl) nicotinimidamide formation at 5 uM after 180 mins incubation by HPLC-UV chromatogram. The series is classed as ADME. The following applies: recombinant enzyme, 15 min, in the assay text read “15 mins” for “180 mins”. The procedure, abridged: as §1

Series [8] is described as follows: Biotransformation in sandwich-cultured rat hepatocytes assessed as depletion of compound at 10 uM after 4 hrs of incubation by HPLC-MS/MS analysis. Format: ADME, cell-based, Hepatocyte. To be noted: read-out: Drug metabolism. A digest of the protocol: as §2
A short description of series [9]: Drug metabolism in sandwich-cultured human hepatocytes assessed as (3Z,3'Z)-6,6'-(furan-2,5-diyl)bis(N'-hydroxynicotinimidamide) at 10 uM after 4 hrs of incubation by HPLC-MS/MS analysis. Format: ADME, cell-based, Hepatocyte. The procedure, abridged:
as §2

Series [10] deals with T2, Cytochrome P450 4F1 (Rattus norvegicus, UniProt P33274).
T2 sequence (P33274 whole entry): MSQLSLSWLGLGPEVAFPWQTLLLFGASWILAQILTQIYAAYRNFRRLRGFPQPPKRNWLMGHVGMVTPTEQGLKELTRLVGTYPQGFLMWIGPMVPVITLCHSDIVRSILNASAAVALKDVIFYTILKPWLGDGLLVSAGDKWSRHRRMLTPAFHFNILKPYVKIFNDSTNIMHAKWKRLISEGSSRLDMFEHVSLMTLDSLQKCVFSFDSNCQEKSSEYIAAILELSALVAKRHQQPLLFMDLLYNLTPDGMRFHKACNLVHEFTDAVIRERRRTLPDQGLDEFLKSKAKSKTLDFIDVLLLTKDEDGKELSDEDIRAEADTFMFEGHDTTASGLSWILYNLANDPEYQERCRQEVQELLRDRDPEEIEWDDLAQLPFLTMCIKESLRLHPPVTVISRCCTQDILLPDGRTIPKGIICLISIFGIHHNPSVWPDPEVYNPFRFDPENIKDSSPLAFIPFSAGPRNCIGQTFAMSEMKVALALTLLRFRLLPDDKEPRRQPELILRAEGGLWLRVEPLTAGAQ
Description: Prodrug conversion assessed as rat purified CYP4F1-mediated (Z)-N'-hydroxy-6-(5-(5-((Z)-N'-methoxycarbamimidoyl)pyridin-2-yl)furan-2-yl) nicotinimidamide formation at 5 uM after 30 mins incubation by HPLC-UV chromatogram. To be noted: purified enzyme.

As for `CO/N=C(\N)c1ccc(-c2ccc(-c3ccc(/C(N)=N/OC)cn3)o2)nc1.Cl`, the Drug metabolism is 43% in [1]; “metabolite_detected” in series [2]; “metabolite_detected” in [3]; “metabolite_detected” in [5]; “metabolite_detected” in series [6]; “metabolite_detected” in [7]. For the same compound, the Drug metabolism result in series [9] and in series [10] was “metabolite_detected” each time. Besides, in [4], the Ratio was 25. Further, the metabolised at 4 h, 10 µM in series [8] is 50%.

Values taken from ChEMBL document CHEMBL3525966, “Compartmental and enzyme kinetic modeling to elucidate the biotransformation pathway of a centrally acting antitrypanosomal prodrug” (Drug Metab Dispos, 2013).
